Assay outcomes: PubChem, several laboratories
Most compounds without a hit are left out; they make up all but 6.7% or so of the library.
CSC inhib = cancer stem cell viability inhibitors, primary screen, luminescence | cancer stem cell-like cells viability | inhibition, % at 7.5 µM | 300,000 compounds, 1.1% hits | AID 2717, 2010; in the data active = inhibition above about 75%; tested in HMLE shEcad cells
GRIN3A LBD mod = binders of NR3A ligand-binding domain, primary screen, biophysical, differential scanning fluorimetry, uHTS; Glutamate receptor ionotropic, NMDA 3A (GRIN3A) ligand-binding domain; NR3A LBD differential scanning fluorimetry, Tm shift; 0% = protein alone, 100% = glycine-bound protein; Tm shift relative to glycine control, % at 25 µM; 340,000 compounds, 2.5% hits;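 active = melting temperature shift of at least 10% of the positive control shift, at one fixed dose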
PREPL inh = PREPL enzyme inhibitors, primary screen, biochemical, fluorescence polarization; recombinant PREPL, fluorescence polarization activity-based probe; inhibition, % at 5.96 µM; 320,000 compounds, 0.68% hits; AID 2751, 2010; in the data active = inhibition above about 43%
Target sequence (Q4J6C6 whole entry, looked up): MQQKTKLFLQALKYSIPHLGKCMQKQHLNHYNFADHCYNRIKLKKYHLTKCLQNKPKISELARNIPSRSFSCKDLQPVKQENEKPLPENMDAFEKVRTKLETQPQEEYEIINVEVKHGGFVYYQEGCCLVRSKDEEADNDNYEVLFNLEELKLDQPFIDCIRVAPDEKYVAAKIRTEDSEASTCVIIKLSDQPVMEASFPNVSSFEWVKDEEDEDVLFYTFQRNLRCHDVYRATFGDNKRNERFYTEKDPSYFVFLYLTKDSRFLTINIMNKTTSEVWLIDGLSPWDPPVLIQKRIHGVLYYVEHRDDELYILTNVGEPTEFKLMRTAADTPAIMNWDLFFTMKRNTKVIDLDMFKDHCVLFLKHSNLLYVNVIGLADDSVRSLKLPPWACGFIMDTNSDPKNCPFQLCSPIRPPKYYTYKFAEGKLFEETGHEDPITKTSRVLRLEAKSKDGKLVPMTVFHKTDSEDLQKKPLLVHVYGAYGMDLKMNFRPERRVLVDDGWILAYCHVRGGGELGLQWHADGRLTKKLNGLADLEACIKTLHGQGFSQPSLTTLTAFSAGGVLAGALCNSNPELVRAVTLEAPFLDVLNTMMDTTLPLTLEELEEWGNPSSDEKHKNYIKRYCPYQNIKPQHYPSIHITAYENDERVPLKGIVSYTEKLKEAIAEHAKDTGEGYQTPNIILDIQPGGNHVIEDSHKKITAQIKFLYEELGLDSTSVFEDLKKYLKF
T cruzi repl = inhibitors of intracellular T. cruzi growth, primary screen, luminescence, NIH3T3 host cells; 300,000 compounds, 1.4% hits; inhibition, % (concentration not given with the values); AID 1885, 2009; T. cruzi beta-gal in NIH3T3, 90 h;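 active = mean inhibition across valid replicates above about 55%, limit read from the data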;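 also: signal also drops with host cell toxicity which is not excluded here; higher percent means less beta-gal luminescence so fewer parasites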
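Assay system: NIH/3T3 fibroblasts plus reporter T. cruzi. Amount: NIH/3T3 cells, 5,000 per well. Buffer or medium: DMEM, 2% fetal bovine serum. Doses: compound pinned at 50 nL/well, DMSO. Schedule: ≥90 h infection period, 3 h prior cell attachment. Signal: luminescent β-galactosidase signal after 60 min lysis. Read-out: parasite load inhibition, %.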
CHOP inh = inhibitors of CHOP promoter induction, primary screen, cell-based, unfolded protein response, luciferase reporter | CHO-K1 CHOP-promoter luciferase, tunicamycin-induced, 15-18 h | inhibition, % at 10 µM | AID 2732, 2010 | 220,000 compounds, 3.8% hits;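 active = compounds that reduced the stress-induced luciferase reporter signal by more than about 70% of percent inhibition, limit read from the data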
Beta cell apopt = inhibitors of cytokine-induced beta cell apoptosis, primary screen, luminescence; protection from apoptosis, % (test concentration not listed); INS-1E cytokine-induced death, ATP luminescence, 48 h; percent of positive-control rescue, neutral wells zero; 300,000 compounds, 0.8% hits;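 active = Every replicate reaches about 75%, or at least half do and their mean reaches it too, limit read from the data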;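 also: higher means more ATP so stronger rescue from cytokine killing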
Large screens that a line does not name were inactive; ! = not confirmed by another sample.

O=C(CSc1nnc(-c2c[nH]c3ccccc23)o1)NCC1CCCO1 (stereo unspecified)	none (no result: T cruzi repl, CHOP inh)
CC(=O)NC1=C(N(C)C2CCS(=O)(=O)C2)C(=O)c2ccccc2C1=O (stereo unspecified)	CHOP inh 75
O=[N+]([O-])c1ccc(NN=Cc2ccccc2O)nc1	GRIN3A LBD mod 26 (no result: CSC inhib, PREPL inh, T cruzi repl, CHOP inh, Beta cell apopt)
CC(C)(C)CC(C)(C)c1ccc(O)c(CN2CCN(CCC#N)CC2)c1	CHOP inh 73
C/C(=N\Nc1nc(Cl)c(Cl)cc1Cl)c1ccc(S(=O)(=O)NCc2ccco2)cc1	CHOP inh 87.2
O=S(=O)([N-]c1nc2ccccc2nc1-[n+]1ccc(CCCc2ccccc2)cc1)c1cccs1	none
O=C(Nc1cccc(O)c1)c1cccc(NC(=O)c2cccs2)c1	GRIN3A LBD mod 28 (no result: CHOP inh)
Cc1noc(C)c1COC(=O)C1CCN(S(=O)(=O)c2ccc(F)cc2)CC1	none (no result: CSC inhib, T cruzi repl, CHOP inh)
CCc1nnc(SCC(=O)NC2CCCC2)nc1CC	CHOP inh 74
CCOc1ccccc1CNC(=O)c1ccc(NC(=O)C2=CSCCO2)cc1	none (no result: CHOP inh)
Cc1ccc(NC(=O)c2cc(-c3ccccc3)nn2-c2ccccc2)cc1	CSC inhib 87.9
CC(C)N1CCc2c(sc(NC(=O)c3cc4cc([N+](=O)[O-])ccc4s3)c2C(N)=O)C1	GRIN3A LBD mod 10.3, CHOP inh 77.9 (no result: CSC inhib, PREPL inh, Beta cell apopt)
CCn1c(=NC(=O)CN2C(=O)CCC2=O)sc2c(C)cc(C)cc21	none (no result: CSC inhib, PREPL inh, T cruzi repl, Beta cell apopt)
COC(=O)[C@H](CCSC)NC(=O)Nc1ccc(C)cc1	GRIN3A LBD mod 11.2
COC(=O)c1ccc(CN(c2ccc(C(=O)O)c(O)c2)S(=O)(=O)c2ccc(Cl)c([N+](=O)[O-])c2)cc1	CSC inhib 92.4, GRIN3A LBD mod 21.5 (no result: CHOP inh)
Cc1ccc(/C=C2\SC(=S)N(CCC(=O)NNC(=O)c3cccc(O)c3)C2=O)cc1	GRIN3A LBD mod 24 (no result: CHOP inh)
O=C(CSc1nnc(NC(=O)C2CC2)s1)Nc1ccc(F)cc1F	none (no result: CHOP inh)
COC(=O)c1cc([N+](=O)[O-])c(-n2ccnc2)c([N+](=O)[O-])c1	CHOP inh 90
CCCCNC(=O)O[C@@H]1C[C@H]2CCCC(=O)N3CC[C@@H](C1)[C@@H]23	none (no result: CHOP inh)
Cc1cc(Cl)ccc1OC(C)C(=O)Nc1ccc(S(=O)(=O)N2CCOCC2)cc1 (stereo unspecified)	none (no result: CHOP inh)
O=C(/C=C/c1cccs1)N1CCN(Cc2ccc3c(c2)OCO3)CC1	none
CCOC(=O)c1c(O)c2ccccc2n(-c2ccccc2)c1=O	GRIN3A LBD mod 11 (no result: T cruzi repl)
Cc1cccc(N2CCN(C(=O)c3cccc(S(=O)(=O)N4CCOCC4)c3)CC2)c1C	none (no result: CSC inhib, PREPL inh, T cruzi repl, CHOP inh, Beta cell apopt)
COc1ccc(CN(CC2CCC(C(=O)O)CC2)C(=S)Nc2ccc(C)c(Cl)c2)cc1 (stereo unspecified)	T cruzi repl 58
COc1ccc(CCNC(=O)CSc2nnc(CNC(=O)c3cc(OC)c(OC)c(OC)c3)o2)cc1OC	none (no result: CHOP inh)
O=c1[nH]c(/C=C/c2ccc(Cl)cc2Cl)c([N+](=O)[O-])c(=O)[nH]1	none (no result: CHOP inh)
COc1ccc(S(=O)(=O)N2CCOCC2)cc1NC(=O)CCOc1ccc(C(C)(C)C)cc1	none (no result: CSC inhib, PREPL inh, T cruzi repl, CHOP inh, Beta cell apopt)
O=C(CSc1ncnc2c1nnn2Cc1ccccc1F)NCC1CCCO1 (stereo unspecified)	none (no result: CHOP inh)
CCCOC(=O)c1ccc(NC(=O)c2ccccc2[N+](=O)[O-])cc1	none
Clc1ccc(OCCCNCc2ccccc2)c2ccccc12	CSC inhib 110 (no result: CHOP inh)
NC(=O)c1ccc(C(F)(F)F)n(Cc2ccc(F)c(F)c2)c1=O	none
CN(C)c1ccc2c(c1)Sc1cc(N(C)C)ccc1N2C(=O)c1ccccc1	T cruzi repl 60.2
CCOC(=O)N1CCC(N2CCCC(CO)(Cc3cccc(OC)c3)C2)CC1 (stereo unspecified)	none
COCCCn1c(O)c(/C=C2\N=C(C#N)C(=Nc3ccc(C)cc3)O2)sc1=S	none
Clc1ccc2c(c1)C(N1CCNCC1)Cc1ccccc1S2 (stereo unspecified)	CHOP inh 79
CCCCNc1nc2c(S(=O)(=O)c3ccccc3)nnn2c2ccccc12	GRIN3A LBD mod 15.3
O=C(N/N=C/c1ccccc1Cl)c1[nH]c2ccc(Br)cc2c1-c1ccccc1	GRIN3A LBD mod 28.5
